Converted amounts (≈) assume the structure as drawn.

Assay type in all cases: functional
The test system of experiment [1] is Enterococcus faecalis. Put plainly: Antibacterial activity against Enterococcus faecalis 08-10 after 18 to 24 hrs by twofold serial dilution method. In short, it runs like this: (§1)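 MIC determined by the standard twofold serial dilution method on agar media, screening against Gram-positive and Gram-negative strains. Levofloxacin and gemifloxacin were run alongside as reference drugs.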

Experiment [2] deals with Streptococcus pneumoniae. Briefly: Antibacterial activity against Streptococcus pneumoniae 08-4 after 18 to 24 hrs by twofold serial dilution method. In short, it runs like this:
as §1

Experiment [3] concerns Klebsiella pneumoniae. Put plainly: Antibacterial activity against Klebsiella pneumoniae 09-23 after 18 to 24 hrs by twofold serial dilution method. The method in brief: as §1
The test system of experiment [4] is Klebsiella pneumoniae. Briefly: Antibacterial activity against Klebsiella pneumoniae 09-22 after 18 to 24 hrs by twofold serial dilution method. The method in brief: as §1
The subject of experiment [5] is Escherichia coli. Briefly: Antibacterial activity against Escherichia coli 08-21 after 18 to 24 hrs by twofold serial dilution method. The method in brief:
as §1

For experiment [6], the system named is Enterococcus faecium. Briefly: Antibacterial activity against Enterococcus faecium 08-2 after 18 to 24 hrs by twofold serial dilution method. The method in brief: as §1
The test system of experiment [7] is Staphylococcus epidermidis. Put plainly: Antibacterial activity against methicillin-resistant Staphylococcus epidermidis 09-3 after 18 to 24 hrs by twofold serial dilution method. The method in brief:
(§2)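 Standard twofold serial agar dilution method on agar media for MIC determination. Screened against representative Gram-positive and Gram-negative strains. Levofloxacin and GMFX served as control drugs.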

In experiment [8] the test system is Staphylococcus aureus. Briefly: Antibacterial activity against Staphylococcus aureus ATCC […] after 18 to 24 hrs by twofold serial dilution method. The method in brief:
as §1

Experiment [9] relates to Escherichia coli. Put plainly: Antibacterial activity against Escherichia coli ATCC 25922 after 18 to 24 hrs by twofold serial dilution method. The method in brief: as §1
For experiment [10], the system named is Staphylococcus epidermidis. Put plainly: Antibacterial activity against methicillin-resistant Staphylococcus epidermidis 09-4 after 18 to 24 hrs by twofold serial dilution method. The method in brief:
as §2

Experiment [11] deals with Enterococcus faecalis. Briefly: Antibacterial activity against Enterococcus faecalis 08-12 after 18 to 24 hrs by twofold serial dilution method. In short, it runs like this:
as §1

Experiment [12] concerns Enterococcus faecium. Put plainly: Antibacterial activity against Enterococcus faecium 08-7 after 18 to 24 hrs by twofold serial dilution method. The method in brief:
as §1

For experiment [13], the system named is Staphylococcus aureus. Briefly: Antibacterial activity against methicillin-resistant Staphylococcus aureus 08-1 after 18 to 24 hrs by twofold serial dilution method. In short, it runs like this:
as §2

Experiment [14] has as its system Pseudomonas aeruginosa. Briefly: Antibacterial activity against Pseudomonas aeruginosa 09-33 after 18 to 24 hrs by twofold serial dilution method. The method in brief:
as §1

Experiment [15] has as its system Klebsiella pneumoniae. Put plainly: Antibacterial activity against Klebsiella pneumoniae 09-21 after 18 to 24 hrs by twofold serial dilution method. In short, it runs like this: as §1
The subject of experiment [16] is Pseudomonas aeruginosa. Briefly: Antibacterial activity against Pseudomonas aeruginosa 09-35 after 18 to 24 hrs by twofold serial dilution method. In short, it runs like this: as §1
The test system of experiment [17] is Staphylococcus epidermidis. Put plainly: Antibacterial activity against methicillin-resistant Staphylococcus epidermidis 09-2 after 18 to 24 hrs by twofold serial dilution method. In short, it runs like this: as §2
The test system of experiment [18] is Staphylococcus epidermidis. Put plainly: Antibacterial activity against methicillin-sensitive Staphylococcus epidermidis 09-3 after 18 to 24 hrs by twofold serial dilution method. In short, it runs like this:
as §2

For experiment [19], the system named is Staphylococcus epidermidis. Briefly: Antibacterial activity against methicillin-sensitive Staphylococcus epidermidis 09-6 after 18 to 24 hrs by twofold serial dilution method. The method in brief:
as §2

In experiment [20] the test system is Pseudomonas aeruginosa. Put plainly: Antibacterial activity against Pseudomonas aeruginosa ATCC 27853 after 18 to 24 hrs by twofold serial dilution method. In short, it runs like this:
as §1

Experiment [21] relates to Pseudomonas aeruginosa. Briefly: Antibacterial activity against Pseudomonas aeruginosa 09-32 after 18 to 24 hrs by twofold serial dilution method. In short, it runs like this: as §1
In experiment [22] the test system is Streptococcus pneumoniae. Put plainly: Antibacterial activity against Streptococcus pneumoniae 08-2 after 18 to 24 hrs by twofold serial dilution method. In short, it runs like this: as §1
Experiment [23] relates to Escherichia coli. Briefly: Antibacterial activity against Escherichia coli 08-22 after 18 to 24 hrs by twofold serial dilution method. The method in brief: as §1
For experiment [24], the system named is Pseudomonas aeruginosa. Briefly: Antibacterial activity against Pseudomonas aeruginosa 09-34 after 18 to 24 hrs by twofold serial dilution method. The method in brief:
as §1

Experiment [25] concerns Staphylococcus aureus. Briefly: Antibacterial activity against methicillin-sensitive Staphylococcus aureus 08-2 after 18 to 24 hrs by twofold serial dilution method. In short, it runs like this: as §2

As to `CCO/N=C1\CN(c2c(F)cc3c(=O)c(C(=O)O)cn4c3c2OC[C@@H]4C)CC1/C(N)=N\OCC` (stereo not given in full), the MIC in the experiment on Enterococcus faecalis [1], with Streptococcus pneumoniae [2], against Klebsiella pneumoniae [3], against Klebsiella pneumoniae [4], against Escherichia coli [5] and in the experiment on Enterococcus faecium [6] was more than 128 µg/mL throughout. Also, the MIC is more than 128 µg/mL in experiment [7]; 1 µg/mL (≈ 2.1 µM) with Staphylococcus aureus [8]; 128 µg/mL (≈ 269 µM) against Escherichia coli [9]; more than 128 µg/mL in experiment [10]; more than 128 µg/mL in the experiment on Enterococcus faecalis [11]; more than 128 µg/mL against Enterococcus faecium [12]. The MIC in the experiment with Staphylococcus aureus [13] was 64 µg/mL (≈ 135 µM); in the experiment with Pseudomonas aeruginosa [14], more than 128 µg/mL; against Klebsiella pneumoniae [15], more than 128 µg/mL; against Pseudomonas aeruginosa [16], 64 µg/mL (≈ 135 µM); in [17], more than 128 µg/mL; in experiment [18] it was 8 µg/mL (≈ 16.8 µM). The MIC in experiment [19] is 8 µg/mL (≈ 16.8 µM); in the experiment with Pseudomonas aeruginosa [20], 64 µg/mL (≈ 135 µM); with Pseudomonas aeruginosa [21], 64 µg/mL (≈ 135 µM); in the experiment on Streptococcus pneumoniae [22] it was 64 µg/mL (≈ 135 µM); in the experiment on Escherichia coli [23], more than 128 µg/mL; in the experiment on Pseudomonas aeruginosa [24] it was more than 128 µg/mL. The molecule also came in with an MIC in the experiment with Staphylococcus aureus [25] of 64 µg/mL (≈ 135 µM).
Take `CCO/N=C1\CN(c2c(F)cc3c(=O)c(C(=O)O)cn(CCF)c3c2F)CC1/C(N)=N\OCC` (stereo not given): the MIC in the experiment with Enterococcus faecalis [1] is more than 128 µg/mL; against Streptococcus pneumoniae [2], 8 µg/mL (≈ 16.5 µM); against Klebsiella pneumoniae [3] it was more than 128 µg/mL; in the experiment on Klebsiella pneumoniae [4], more than 128 µg/mL; in the experiment on Escherichia coli [5] it was more than 128 µg/mL; against Enterococcus faecium [6] it was more than 128 µg/mL. Moreover, the MIC is 4 µg/mL (≈ 8.27 µM) in experiment [7]; 2 µg/mL (≈ 4.14 µM) with Staphylococcus aureus [8]; 128 µg/mL (≈ 265 µM) against Escherichia coli [9]; 4 µg/mL (≈ 8.27 µM) in experiment [10]; more than 128 µg/mL in the experiment with Enterococcus faecalis [11]; more than 128 µg/mL in the experiment with Enterococcus faecium [12]. The MIC with Staphylococcus aureus [13] was 4 µg/mL (≈ 8.27 µM); in the experiment with Pseudomonas aeruginosa [14] it was more than 128 µg/mL; against Klebsiella pneumoniae [15], more than 128 µg/mL; against Pseudomonas aeruginosa [16], more than 128 µg/mL; in [17], 4 µg/mL (≈ 8.27 µM); in [18], 4 µg/mL (≈ 8.27 µM). Besides, the MIC in experiment [19] was 8 µg/mL (≈ 16.5 µM); with Pseudomonas aeruginosa [20], 128 µg/mL (≈ 265 µM); against Pseudomonas aeruginosa [21], more than 128 µg/mL; with Streptococcus pneumoniae [22] it was 8 µg/mL (≈ 16.5 µM); against Escherichia coli [23], more than 128 µg/mL; against Pseudomonas aeruginosa [24] it was more than 128 µg/mL. In the experiment on Staphylococcus aureus [25], this molecule displayed an MIC of more than 128 µg/mL.
As to `C[C@H]1COc2c(N3CCN(C)CC3)c(F)cc3c(=O)c(C(=O)O)cn1c23.C[C@H]1COc2c(N3CCN(C)CC3)c(F)cc3c(=O)c(C(=O)O)cn1c23.O` [LEVOFLOXACIN], the MIC came to 8 µg/mL against Enterococcus faecalis [1]; 8 µg/mL against Klebsiella pneumoniae [3]; 16 µg/mL in the experiment on Klebsiella pneumoniae [4]; 16 µg/mL in the experiment on Escherichia coli [5]; 8 µg/mL in the experiment with Enterococcus faecium [6]; 0.25 µg/mL in [7]. Also, the MIC amounted to 0.06 µg/mL with Staphylococcus aureus [8]; 0.125 µg/mL with Escherichia coli [9]; 0.25 µg/mL in experiment [10]; 4 µg/mL in the experiment on Enterococcus faecalis [11]; 2 µg/mL in the experiment with Enterococcus faecium [12]; 0.125 µg/mL in the experiment on Staphylococcus aureus [13]. In addition, the MIC stood at 8 µg/mL against Klebsiella pneumoniae [15]; 0.25 µg/mL against Pseudomonas aeruginosa [16]; 0.25 µg/mL in [17]; 0.125 µg/mL in experiment [18]; 2 µg/mL in experiment [19]; 0.5 µg/mL against Pseudomonas aeruginosa [20]. Further, the MIC in the experiment with Pseudomonas aeruginosa [21] was 16 µg/mL; in the experiment with Escherichia coli [23], 16 µg/mL; in the experiment with Staphylococcus aureus [25], 0.06 µg/mL.
Take `CCO/N=C1\CN(c2c(F)cc3c(=O)c(C(=O)O)cn(CC)c3c2F)CC1/C(N)=N\OCC` (stereo not given): the MIC in the experiment with Enterococcus faecalis [1], against Streptococcus pneumoniae [2], against Klebsiella pneumoniae [3], in the experiment with Klebsiella pneumoniae [4], in the experiment on Escherichia coli [5] and in the experiment with Enterococcus faecium [6] was more than 128 µg/mL in each case. Also, the MIC against Staphylococcus aureus [8] is 8 µg/mL (≈ 17.2 µM); with Escherichia coli [9], more than 128 µg/mL; in experiment [10] it was more than 128 µg/mL; with Enterococcus faecalis [11], more than 128 µg/mL; in the experiment with Enterococcus faecium [12], more than 128 µg/mL; against Staphylococcus aureus [13] it was more than 128 µg/mL. Moreover, the MIC (against Pseudomonas aeruginosa [14]; in the experiment on Klebsiella pneumoniae [15]; against Pseudomonas aeruginosa [16]; in experiment [17]; in experiment [18]; in [19]) was more than 128 µg/mL in each case. Further, the MIC in the experiment with Pseudomonas aeruginosa [20], against Pseudomonas aeruginosa [21], against Streptococcus pneumoniae [22], with Escherichia coli [23], in the experiment on Pseudomonas aeruginosa [24] and against Staphylococcus aureus [25] was more than 128 µg/mL in each case.

The record behind these values is ChEMBL document CHEMBL1287651, “Synthesis and in vitro antibacterial activity of fluoroquinolone derivatives containing 3-(N'-alkoxycarbamimidoyl)-4-(alkoxyimino) pyrrolidines” (2010).
